Measured values as given in ChEMBL document CHEMBL3596101, “The Mechanism of Ca(2+) Movement in the Involvement of Baicalein-Induced Cytotoxicity in ZR-75-1 Human Breast Cancer Cells” (J Nat Prod, 2015).
The source made the active and inactive calls. The rule behind the calls is not given here.

Tests used:
ZR-75-1 [1] = test: Effect on endoplasmic reticulum Ca2+ pump inhibitor BHQ-induced intracellular Ca2+ increase in human ZR-75-1 cells at 40 uM pretreated with BHQ followed by compound addition in presence of Ca2+ free medium; format: functional, cell-based
How it was run: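 ZR-75-1 cells loaded with 2 μM fura-2-AM for 30 min at 25 °C, then suspended in Ca2+-free medium (pH 7.4; 0.3 mM EGTA, 3 mM MgCl2). Stirred cuvette at 25 °C. Thapsigargin (1 μM) or BHQ (50 μM) given before or after 40 μM compound. Excitation 340/380 nm, emission 510 nm, read at 1 s intervals. [Ca2+]i calibrated with Triton X-100/CaCl2 then EGTA.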

ZR-75-1 [2] = test: Induction of apoptosis in human ZR-75-1 cells assessed as early apoptotic cells at 30 uM after 24 hrs by annexin V-FITC/propidium iodide staining-based flow cytometric analysis (reference value: 6.84%); format: functional
How it was run: (§1)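 ZR-75-1 cells exposed to 20–40 μM compound for 24 h, with 5 μM BAPTA-AM or NAC added first where indicated. Cells stained with Alexa Fluor 488 annexin V/PI for 15 min, at least 20000 cells analysed by flow cytometry (488 nm excitation, 530/575 nm filters). Early = annexin V+/PI−, late = annexin V+/PI+. Three independent biological replicates.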

ZR-75-1 [3] = test: Induction of apoptosis in human ZR-75-1 cells assessed as late apoptotic cells at 40 uM after 24 hrs by annexin V-FITC/propidium iodide staining-based flow cytometric analysis (reference value: 2.53%); format: functional; how it was run: as §1
ZR-75-1 [4] = test: Increase in intracellular Ca2+ level in human ZR-75-1 cells at 40 uM by fura-2-AM dye-based spectrofluorophotometric analysis in presence of Ca2+ containing medium with Ca2+ chelator BAPTA-AM; format: functional, cell-based
How it was run: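 Fura-2-loaded ZR-75-1 cells treated with 5 μM BAPTA-AM, then 40 μM compound in Ca2+-containing medium (2 mM CaCl2, pH 7.4). Ratio fluorescence 340/380 nm excitation, 510 nm emission, 25 °C cuvette.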

ZR-75-1 [5] = test: Induction of luminal endoplasmic reticulum Ca2+ increases in human ZR-75-1 cells assessed as ratio of Ca2+ level at 40 uM by Mag-fura-2 dye-based fluorescence assay (reference value: 0.67 +/- 0.02); format: functional
How it was run: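 ZR-75-1 cells loaded with 2 μM Mag-fura-2-AM for 45 min at 37 °C, permeabilized 2 min with […] digitonin in high-K+ intracellular buffer (pH 7.2). Perfused with 0.2 mM Mg-ATP, free Ca2+ clamped at 170 nM. Ratio calibrated with ionomycin plus Ca2+ or EGTA, Kd 53 μM. Control versus 40 μM compound.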

ZR-75-1 [6] = test: Induction of cell death in human ZR-75-1 cells at 20 to 50 uM after 24 hrs by WST-1 assay in presence of antioxidant N-Acetylcysteine; format: functional, cell-based
How it was run: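 WST-1 viability assay in ZR-75-1 cells: 5 μM NAC added, then 20–50 μM compound in NAC-containing medium for 24 h. A450 read after 30 min WST-1 incubation and expressed as % of control. Mean ± SEM of three experiments.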

ZR-75-1 [7] = test: Increase in intracellular Ca2+ level in human ZR-75-1 cells at 40 uM treated for 25 secs by fura-2-AM dye-based spectrofluorophotometric analysis in presence of Ca2+ containing medium (reference value: 50 +/- 3 nM); format: functional
How it was run: (§2)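 Fura-2-loaded ZR-75-1 cells (0.5 million per 1 mL, stirred, 25 °C) in Ca2+-containing or Ca2+-free medium. Compound added at 25 s. 340/380 nm excitation, 510 nm emission at 1 s intervals, calibrated to nM. Concentration-response from baseline-subtracted area under curve (25–250 s) as % of 50 μM response in Ca2+ medium. EC50 from Hill fit. Three experiments.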

ZR-75-1 [8] = test: Increase in intracellular Ca2+ level in human ZR-75-1 cells treated for 25 secs by fura-2-AM dye-based spectrofluorophotometric analysis in presence of Ca2+-free medium; format: functional, cell-based; how it was run: as §2
ZR-75-1 [9] = test: Induction of apoptosis in human ZR-75-1 cells assessed as activation of caspase-9 at 20 to 40 uM preincubated for 24 hrs followed by antioxidant N-Acetylcysteine addition by Western immunoblot analysis; format: functional, cell-based
How it was run: (§3)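 Confluent ZR-75-1 cells (3 × 10^6/dish) treated with 20, 30 or 40 μM compound for 24 h. Where used, 5 μM BAPTA-AM or 5 μM NAC was added before the compound. About 50 μg lysate protein run on 10% SDS-PAGE, transferred to PVDF, probed for cleaved caspase-9/-3 and β-actin, chemiluminescence. Densitometry normalized to β-actin. Three experiments.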

ZR-75-1 [10] = test: Induction of reactive oxygen species production in human ZR-75-1 cells at 20 to 40 uM after 24 hrs by DCFH-DA probe-based flow cytometric analysis in presence of Ca2+ containing medium with Ca2+ chelator BAPTA-AM; format: functional, cell-based
How it was run: (§4)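 ZR-75-1 cells treated with 20–40 μM compound for 24 h, with 5 μM BAPTA-AM added first where indicated. Cells suspended at 1 × 10^6/mL, loaded with 10 μM DCFH-DA for 30 min at 37 °C. DCF read by flow cytometry (488 nm excitation, 530/30 nm filter, 10000 cells). % H2O2-positive (M1) after subtracting the baseline without probe. Three experiments.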

ZR-75-1 [11] = test: Induction of apoptosis in human ZR-75-1 cells at 20 to 40 uM after 24 hrs by annexin V-FITC/propidium iodide staining-based flow cytometric analysis in presence of Ca2+ chelator BAPTA-AM; format: functional, cell-based; how it was run: as §1
ZR-75-1 [12] = test: Induction of apoptosis in human ZR-75-1 cells assessed as activation of caspase-9 at 20 to 40 uM preincubated for 24 hrs followed by Ca2+ chelator BAPTA-AM addition by Western immunoblot analysis; format: functional, cell-based; how it was run: as §3
ZR-75-1 [13] = test: Induction of reactive oxygen species production in human ZR-75-1 cells at 40 uM after 24 hrs by DCFH-DA probe-based flow cytometric analysis (reference value: 3.623%); format: functional; how it was run: as §4
ZR-75-1 [14] = test: Increase in intracellular Ca2+ level in human ZR-75-1 cells at 40 uM measured every 150 secs by fura-2-AM dye-based spectrofluorophotometric analysis in presence of Ca2+ containing medium with PKC inhibitor GF109203X; format: functional, cell-based
How it was run: (§5)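 In Ca2+-containing medium (2 mM CaCl2), 2-APB (30 μM) or GF109203X (2 μM) was added 1 min before 40 μM compound to fura-2-loaded ZR-75-1 cells at 25 °C. Response = net area under curve over a 150 s interval, as % of compound alone. Mean ± SEM, n=3.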

ZR-75-1 [15] = test: Induction of apoptosis in human ZR-75-1 cells assessed as early apoptotic cells at 20 uM after 24 hrs by annexin V-FITC/propidium iodide staining-based flow cytometric analysis (reference value: 6.84%); format: functional; how it was run: as §1
ZR-75-1 [16] = test: Induction of apoptosis in human ZR-75-1 cells assessed as activation of caspase-3 at 20 to 40 uM preincubated for 24 hrs followed by Ca2+ chelator BAPTA-AM addition by Western immunoblot analysis; format: functional, cell-based; how it was run: as §3
ZR-75-1 [17] = test: Increase in intracellular Ca2+ level in human ZR-75-1 cells treated for 25 secs by fura-2-AM dye-based spectrofluorophotometric analysis in presence of Ca2+ containing medium; format: functional, cell-based; how it was run: as §2
ZR-75-1 [18] = test: Induction of apoptosis in human ZR-75-1 cells at 20 to 40 uM preincubated for 24 hrs followed by antioxidant N-Acetylcysteine addition by annexin V-FITC/propidium iodide staining-based flow cytometric analysis; format: functional, cell-based; how it was run: as §1
ZR-75-1 [19] = test: Induction of apoptosis in human ZR-75-1 cells assessed as increase in cleaved caspase-9 level at 20 to 40 uM after 24 hrs by Western immunoblot analysis; format: functional, cell-based; how it was run: as §3
ZR-75-1 [20] = test: Increase in intracellular Ca2+ level in human ZR-75-1 cells at 40 uM measured every 150 secs by fura-2-AM dye-based spectrofluorophotometric analysis in presence of Ca2+ containing medium with store-operated Ca2+ channel blocker 2-APB; format: functional, cell-based; how it was run: as §5

O=c1cc(-c2ccccc2)oc2cc(O)c(O)c(O)c12 [BAICALEIN] was tested, and the Activity (ZR-75-1 [1]) was “inactive”, the Activity (ZR-75-1 [2]) was 50.72% and the Activity (ZR-75-1 [3]) was 6.32%. The Activity (ZR-75-1 [4]) was “inactive”, the Ratio (ZR-75-1 [5]) was 0.875 and the Activity (ZR-75-1 [6]) was “inactive”. The Activity (ZR-75-1 [7]) was 220 nM, the EC50 (ZR-75-1 [8]) was 35 µM and the Activity (ZR-75-1 [9]) was “inactive”. The Activity (ZR-75-1 [10]) was “inactive”, the Activity (ZR-75-1 [11]) was “inactive” and the Activity (ZR-75-1 [12]) was “inactive”. The Activity (ZR-75-1 [13]) was 43.227%, the Activity (ZR-75-1 [14]) was “inactive” and the Activity (ZR-75-1 [15]) was 22.71%. The Activity (ZR-75-1 [16]) was “inactive”, the Activity (ZR-75-1 [17]) was “Dose-dependent effect” and the EC50 (ZR-75-1 [17]) was 25 µM. For the same compound, the Activity (ZR-75-1 [18]) was “inactive”, the Activity (ZR-75-1 [19]) was “Active” and the Activity (ZR-75-1 [20]) was “inactive”.
